According to BindingDB's records for doi:10.1021/jm9900321 (Dupont Pharmaceuticals, 2000):

How the values were obtained:
[1] = molecular target: T1, Integrin alpha-IIb/beta-3 (Homo sapiens, UniProt P08514+P05106); assay: Inhibition of platelet aggregation in human gel-purified platelets containing fibrinogen (GPP+Fg).
Method in brief: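 Platelets are gel-filtered from human PRP on sepharose (2×10⁸ platelets/mL). They are assayed with 1 mM CaCl₂ and 1 mg/mL fibrinogen across a range of test-agent concentrations, and IC₅₀ is calculated from the inhibition curve.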

[2] = Inhibition of platelet aggregation in human platelet rich plasma (PRP)
[3] = molecular target: T1, Integrin alpha-IIb/beta-3; assay: Inhibition of platelet aggregation in human platelet rich plasma (PRP)
Method in brief: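 Human PRP is obtained by centrifuging blood at 150g for 10 min; platelet-poor plasma serves as the 100% transmittance blank. PRP at 2×10⁸ platelets/mL is preincubated with test agent at several concentrations for 8 min. It is then stimulated with ADP (10 μM final), and aggregation is followed as light transmittance over time to derive IC₅₀.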

T1 sequence (P05106 27-788 limits assumed): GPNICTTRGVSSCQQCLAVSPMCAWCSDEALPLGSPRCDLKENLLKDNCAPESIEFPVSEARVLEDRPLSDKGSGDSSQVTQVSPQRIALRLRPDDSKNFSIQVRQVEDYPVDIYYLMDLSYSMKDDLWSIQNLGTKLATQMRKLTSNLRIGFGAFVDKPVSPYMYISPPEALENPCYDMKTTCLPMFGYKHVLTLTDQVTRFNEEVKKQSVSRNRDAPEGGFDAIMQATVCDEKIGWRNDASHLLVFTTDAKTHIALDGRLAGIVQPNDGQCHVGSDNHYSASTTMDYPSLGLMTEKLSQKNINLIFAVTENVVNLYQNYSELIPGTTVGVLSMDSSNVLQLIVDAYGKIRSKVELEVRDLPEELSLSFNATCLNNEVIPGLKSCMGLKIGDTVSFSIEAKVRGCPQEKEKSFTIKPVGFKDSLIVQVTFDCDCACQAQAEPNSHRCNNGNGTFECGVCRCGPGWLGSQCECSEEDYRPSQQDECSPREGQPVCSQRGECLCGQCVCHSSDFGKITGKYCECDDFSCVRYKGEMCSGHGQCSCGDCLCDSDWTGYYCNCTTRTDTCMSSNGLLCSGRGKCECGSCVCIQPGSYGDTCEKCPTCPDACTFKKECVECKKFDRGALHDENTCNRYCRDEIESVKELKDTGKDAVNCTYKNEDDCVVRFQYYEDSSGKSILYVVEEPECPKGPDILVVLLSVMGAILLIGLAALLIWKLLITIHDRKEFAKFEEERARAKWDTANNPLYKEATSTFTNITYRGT
T1 sequence (P08514 32-887 limits assumed): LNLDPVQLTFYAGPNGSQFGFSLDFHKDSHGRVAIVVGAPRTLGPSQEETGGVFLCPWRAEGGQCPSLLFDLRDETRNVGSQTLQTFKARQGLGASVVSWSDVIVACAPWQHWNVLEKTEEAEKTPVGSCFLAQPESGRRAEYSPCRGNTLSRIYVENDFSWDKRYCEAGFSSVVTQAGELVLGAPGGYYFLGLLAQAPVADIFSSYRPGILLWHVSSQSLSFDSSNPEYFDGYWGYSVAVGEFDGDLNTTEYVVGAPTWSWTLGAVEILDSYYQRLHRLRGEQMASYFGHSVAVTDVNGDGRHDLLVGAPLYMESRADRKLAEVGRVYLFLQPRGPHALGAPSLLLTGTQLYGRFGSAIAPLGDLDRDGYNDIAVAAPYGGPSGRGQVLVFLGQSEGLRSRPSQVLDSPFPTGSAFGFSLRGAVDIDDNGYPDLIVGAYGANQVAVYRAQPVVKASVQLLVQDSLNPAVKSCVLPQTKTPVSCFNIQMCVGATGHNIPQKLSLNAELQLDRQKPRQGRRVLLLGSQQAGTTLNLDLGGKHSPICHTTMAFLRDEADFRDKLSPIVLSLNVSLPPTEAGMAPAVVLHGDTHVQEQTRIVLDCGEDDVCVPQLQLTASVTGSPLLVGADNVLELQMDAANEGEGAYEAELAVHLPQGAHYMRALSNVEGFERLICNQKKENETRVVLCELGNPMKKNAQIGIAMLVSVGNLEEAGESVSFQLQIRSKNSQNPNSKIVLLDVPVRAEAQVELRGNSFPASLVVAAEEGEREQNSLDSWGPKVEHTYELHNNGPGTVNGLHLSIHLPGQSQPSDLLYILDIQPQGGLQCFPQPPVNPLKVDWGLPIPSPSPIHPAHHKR
T1 sequence (P08514 891-1039 limits assumed): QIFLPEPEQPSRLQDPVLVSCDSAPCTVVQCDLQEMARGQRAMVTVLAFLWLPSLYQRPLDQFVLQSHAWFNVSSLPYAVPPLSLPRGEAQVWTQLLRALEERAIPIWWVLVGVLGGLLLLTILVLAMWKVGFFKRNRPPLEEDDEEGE

IC50 [1] [µM]	IC50 [2] [µM]	IC50 [3] [µM]	SMILES
28	68	–	Cc1cc(C)c(S(=O)(=O)N[C@H](CNC(=O)C2=NOC(CCCCNc3ncc[nH]3)C2)C(=O)O)c(C)c1 (stereo partly specified)
0.19	0.35	–	O=C(NC[C@H](NS(=O)(=O)c1c(Cl)cccc1Cl)C(=O)O)C1=NOC(CCCCNc2ncc[nH]2)C1 (stereo partly specified) [2-(2,6-Dichloro-benzenesulfonylamino)-3-({5-[4-(1H-imidazol-2-ylamino)-butyl]-4,5-dihydro-isoxazole-3-carbonyl}-amino)-propionic acid]
–	0.39	–	Cc1cccc(Cl)c1S(=O)(=O)N[C@@H](CNC(=O)C1=NOC(CCCCNc2ncc[nH]2)C1)C(=O)O (stereo partly specified) [2-(2-Chloro-6-methyl-benzenesulfonylamino)-3-({5-[4-(1H-imidazol-2-ylamino)-butyl]-4,5-dihydro-isoxazole-3-carbonyl}-amino)-propionic acid]
–	1.6	–	O=C(NC[C@H](NS(=O)(=O)c1c(Cl)cc(-c2ccccc2)cc1Cl)C(=O)O)C1=NOC(CCCCNc2ncc[nH]2)C1 (stereo partly specified) [2-(3,5-Dichloro-biphenyl-4-sulfonylamino)-3-({5-[4-(1H-imidazol-2-ylamino)-butyl]-4,5-dihydro-isoxazole-3-carbonyl}-amino)-propionic acid]
0.69	3.1	–	Cc1cc(-c2ccccc2)cc(C)c1S(=O)(=O)N[C@@H](CNC(=O)C1=NOC(CCCCNc2ncc[nH]2)C1)C(=O)O (stereo partly specified) [2-(3,5-Dimethyl-biphenyl-4-sulfonylamino)-3-({5-[4-(1H-imidazol-2-ylamino)-butyl]-4,5-dihydro-isoxazole-3-carbonyl}-amino)-propionic acid]
–	1.5	–	Cc1noc(C)c1S(=O)(=O)N[C@@H](CNC(=O)C1=NOC(CCCCNc2ncc[nH]2)C1)C(=O)O (stereo partly specified) [2-(3,5-Dimethyl-isoxazole-4-sulfonylamino)-3-({5-[4-(1H-imidazol-2-ylamino)-butyl]-4,5-dihydro-isoxazole-3-carbonyl}-amino)-propionic acid]
47	84	–	N[C@@H](CNC(=O)C1=NOC(CCCCNc2ncc[nH]2)C1)C(=O)O (stereo partly specified) [2-Amino-3-({5-[4-(1H-imidazol-2-ylamino)-butyl]-4,5-dihydro-isoxazole-3-carbonyl}-amino)-propionic acid]
> 100	–	–	Cc1cc(C)c(S(=O)(=O)N[C@@H](CNC(=O)C2=NOC(CCCC(=O)Nc3ncc[nH]3)C2)C(=O)O)c(C)c1 (stereo partly specified) [3-({5-[3-(1H-Imidazol-2-ylcarbamoyl)-propyl]-4,5-dihydro-isoxazole-3-carbonyl}-amino)-2-(2,4,6-trimethyl-benzenesulfonylamino)-propionic acid]
–	0.85	–	Cc1cc(C)c(S(=O)(=O)N[C@@H](CNC(=O)C2=NOC(CCCCNc3ncc[nH]3)C2)C(=O)O)c(C)c1 (stereo partly specified) [3-({5-[4-(1H-Imidazol-2-ylamino)-butyl]-4,5-dihydro-isoxazole-3-carbonyl}-amino)-2-(2,4,6-trimethyl-benzenesulfonylamino)-propionic acid]
0.57	7.8	–	O=C(NC[C@H](NS(=O)(=O)c1cccc2ccccc12)C(=O)O)C1=NOC(CCCCNc2ncc[nH]2)C1 (stereo partly specified) [3-({5-[4-(1H-Imidazol-2-ylamino)-butyl]-4,5-dihydro-isoxazole-3-carbonyl}-amino)-2-(naphthalene-1-sulfonylamino)-propionic acid]
0.6	0.69	–	Cc1cc(C)c(S(=O)(=O)N[C@@H](CNC(=O)C2=NOC(CCCCNC3=NCCN3)C2)C(=O)O)c(C)c1 (stereo partly specified) [3-({5-[4-(4,5-Dihydro-1H-imidazol-2-ylamino)-butyl]-4,5-dihydro-isoxazole-3-carbonyl}-amino)-2-(2,4,6-trimethyl-benzenesulfonylamino)-propionic acid]

The remaining lines, values behind:

SMILES	IC50 [1] [µM]	IC50 [2] [µM]	IC50 [3] [µM]
N=C(N)c1ccc(C2=NO[C@@H](CC(=O)NCCC(=O)O)C2)cc1	0.14	0.24	–
Cc1cc(-c2ccccc2)cc(C)c1S(=O)(=O)N[C@@H](CNC(=O)C1=NOC(CCCCNc2ccccn2)C1)C(=O)O (stereo partly specified) [2-(3,5-Dimethyl-biphenyl-4-sulfonylamino)-3-({5-[4-(pyridin-2-ylamino)-butyl]-4,5-dihydro-isoxazole-3-carbonyl}-amino)-propionic acid]	–	> 100	–
CC(C)c1ccc(S(=O)(=O)N[C@@H](CNC(=O)C2=NOC(CCCCNc3ccccn3)C2)C(=O)O)cc1 (stereo partly specified) [2-(4-Isopropyl-benzenesulfonylamino)-3-({5-[4-(pyridin-2-ylamino)-butyl]-4,5-dihydro-isoxazole-3-carbonyl}-amino)-propionic acid]	–	> 100	–
O=C(NC[C@H](NS(=O)(=O)c1ccc(-c2ccccc2)cc1)C(=O)O)C1=NOC(CCCCNc2ncc[nH]2)C1 (stereo partly specified) [2-(Biphenyl-4-sulfonylamino)-3-({5-[4-(1H-imidazol-2-ylamino)-butyl]-4,5-dihydro-isoxazole-3-carbonyl}-amino)-propionic acid]	5	43	–
O=C(NC[C@H](NS(=O)(=O)c1cccc2ccccc12)C(=O)O)C1=NOC(CCCCNc2ccccn2)C1 (stereo partly specified) [2-(Naphthalene-1-sulfonylamino)-3-({5-[4-(pyridin-2-ylamino)-butyl]-4,5-dihydro-isoxazole-3-carbonyl}-amino)-propionic acid]	–	> 100	–
O=C(NC[C@H](NS(=O)(=O)c1ccccc1)C(=O)O)C1=NOC(CCCCNc2ccccn2)C1 (stereo partly specified) [2-Benzenesulfonylamino-3-({5-[4-(pyridin-2-ylamino)-butyl]-4,5-dihydro-isoxazole-3-carbonyl}-amino)-propionic acid]	18	30	–
O=C(N[C@@H](CNC(=O)C1=NOC(CCCCNc2ccccn2)C1)C(=O)O)OCc1ccccc1 (stereo partly specified) [2-Benzyloxycarbonylamino-3-({5-[4-(pyridin-2-ylamino)-butyl]-4,5-dihydro-isoxazole-3-carbonyl}-amino)-propionic acid]	85	–	> 100
Cc1cc(C)c(S(=O)(=O)N[C@@H](CNC(=O)C2=NOC(CCCCNS(N)(=O)=O)C2)C(=O)O)c(C)c1 (stereo partly specified) [2-[2,4,6-trimethylphenylsulfonylamino]-3-[5-(4-aminosulfonylamino)butyl)isoxazolin-3-ylcarbonyl]amino-propionic acid]	> 100	–	–
Cc1cc(C)c(S(=O)(=O)N[C@@H](CNC(=O)C2=NOC(CCCc3cnc(N)[nH]3)C2)C(=O)O)c(C)c1 (stereo partly specified) [3-({5-[3-(2-Amino-1H-imidazol-4-yl)-propyl]-4,5-dihydro-isoxazole-3-carbonyl}-amino)-2-(2,4,6-trimethyl-benzenesulfonylamino)-propionic acid]	0.18	0.28	–
Cc1cc(C)c(S(=O)(=O)N[C@@H](CNC(=O)C2=NOC(CCCc3cccc(N)n3)C2)C(=O)O)c(C)c1 (stereo partly specified) [3-({5-[3-(6-Amino-pyridin-2-yl)-propyl]-4,5-dihydro-isoxazole-3-carbonyl}-amino)-2-(2,4,6-trimethyl-benzenesulfonylamino)-propionic acid]	–	78	–
Cc1cc(C)c(S(=O)(=O)N[C@@H](CNC(=O)C2=NOC(CCCCNc3nccc4ccccc34)C2)C(=O)O)c(C)c1 (stereo partly specified) [3-({5-[4-(Isoquinolin-1-ylamino)-butyl]-4,5-dihydro-isoxazole-3-carbonyl}-amino)-2-(2,4,6-trimethyl-benzenesulfonylamino)-propionic acid]	6.5	78	–
Cc1cc(C)c(S(=O)(=O)N[C@@H](CNC(=O)C2=NOC(CCCCNc3cc4ccccc4cn3)C2)C(=O)O)c(C)c1 (stereo partly specified) [3-({5-[4-(Isoquinolin-3-ylamino)-butyl]-4,5-dihydro-isoxazole-3-carbonyl}-amino)-2-(2,4,6-trimethyl-benzenesulfonylamino)-propionic acid]	7.7	11	–
Cc1cc(C)c(S(=O)(=O)N[C@@H](CNC(=O)C2=NOC(CCCCNc3ccccn3)C2)C(=O)O)c(C)c1 (stereo partly specified) [3-({5-[4-(Pyridin-2-ylamino)-butyl]-4,5-dihydro-isoxazole-3-carbonyl}-amino)-2-(2,4,6-trimethyl-benzenesulfonylamino)-propionic acid]	6.5	16	–
Cc1cc(C)c(S(=O)(=O)N[C@@H](CNC(=O)C2=NOC(CCNC(=O)Nc3ncc[nH]3)C2)C(=O)O)c(C)c1 (stereo partly specified) [3-[(5-{2-[3-(1H-Imidazol-2-yl)-ureido]-ethyl}-4,5-dihydro-isoxazole-3-carbonyl)-amino]-2-(2,4,6-trimethyl-benzenesulfonylamino)-propionic acid]	32	120	–
Cc1cc(C)c(S(=O)(=O)N[C@@H](CNC(=O)C2=NOC(CCCCNC(=N)N)C2)C(=O)O)c(C)c1 (stereo partly drawn) [3-{5-[4-amino(imino)methylaminobutyl]-4,5-dihydro-3-isoxazolylcarboxamido}-2-mesitylsulfonamido-(2S)-propanoic acid]	–	0.16	–
